# Bioassay records as filed in PubChem.
# Most compounds without a hit are left out; they make up all but 9.4% or so of the library.
# L major viab – Leishmania major promastigote growth inhibition, primary screen; Leishmania major promastigotes, resazurin fluorescence viability; inhibition, % at 10 µM; 9% of 200,000 active; AID 1063, 2008; in the data active means inhibition above about 50%;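 further: promastigotes grown with compound for 44 hours at 28 °C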
# SKKanGAS inh – S. pyogenes SKKanGAS growth inhibitors in kanamycin, primary screen, streptokinase expression inhibitor project, SKKanGAS strain, BacTiter-Glo luminescence; 6 h; inhibition, % at 7.5 µM; 1.3% of 300,000 active; AID 1662, 2009;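 active means mean replicate score, as percent of positive control median, at least 50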;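 further: strain carries kanamycin resistance gene driven by streptokinase promoter and grows in 40 µg/ml kanamycin; loss of luminescence reflects streptokinase promoter inhibition or plain growth inhibition; 0% = median of DMSO wells and 100% = positive control at its reference dose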
# CSC inhib – cancer stem cell viability inhibitors, primary screen, luminescence; 1.1% of 300,000 active; inhibition, % at 7.5 µM; cancer stem cell-like cells viability; AID 2717, 2010; in the data active means inhibition above about 75%; tested in HMLE shEcad cells
# Beta apoptosis – inhibitors of cytokine-induced beta cell apoptosis, primary screen, luminescence; INS-1E cytokine-induced death, ATP luminescence, 48 h; percent of positive-control rescue, neutral wells zero; protection from apoptosis, % (no concentration beside the values); 0.8% of 300,000 active;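 active means Every replicate reaches about 75%, or at least half do and their mean reaches it too, limit read from the data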;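 further: 0% = cytokine-treated negative control wells and 100% = positive control rescue; higher means more ATP so stronger rescue from cytokine killing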
# Mdm2-MdmX inh – inhibitors of human Mdm2-MdmX association, primary screen, cell-based, luminescence, split luciferase, SaOS-2, uHTS. Protein Mdm4 (Homo sapiens) + E3 ubiquitin-protein ligase Mdm2 (Homo sapiens), …. SaOS-2 split-luciferase Mdm2/MdmX complementation. inhibition, % at 8 µM. 3% of 330,000 active;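 active means inhibition of at least 50% at 8 µM in the primary screen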
# T cruzi repl – inhibitors of intracellular T. cruzi growth, primary screen, luminescence, NIH3T3 host cells. 1.4% of 300,000 active. T. cruzi beta-gal in NIH3T3, 90 h. inhibition, % (concentration not given with the values). AID 1885, 2009;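 active means mean inhibition across valid replicates above about 55%, limit read from the data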;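 further: signal also drops with host cell toxicity which is not excluded here; 0% = plate median of DMSO wells and 100% = zero luminescence signal; higher percent means less beta-gal luminescence so fewer parasites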
#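 Assay system: NIH/3T3 host cells with β-galactosidase reporter T. cruzi; input: 5,000 host fibroblasts per well; compound: single 50 nL compound addition per well in DMSO; timing: ≥90 h infection period, 3 h prior cell attachment; measured by: GalScreen β-gal luminescence, detergent lysis, 60 min; evaluation: percent inhibition of parasite-derived β-gal signal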
# * marks the source's active call; other numbers are inactive results; . = not tested or not shown.
SMILES,L major viab,SKKanGAS inh,CSC inhib,Beta apoptosis,Mdm2-MdmX inh,T cruzi repl
CCCCOc1ccc(OC(=O)Nc2cc(Cl)ccc2OC)cc1,.,14,30,-1,-31,-26
O=C(CCCOc1ccc(Cl)cc1Cl)Nc1ccc(O)cc1C(=O)O,.,6,-1,-6,-4,4
S=c1[nH]nc(-c2ccncc2)n1/N=C/c1cn(-c2ccccc2)nc1-c1ccccc1,.,51*,42,-20,-9,11
Cc1ccc2cc3cc(C(=O)NCCCN4CCc5ccccc5C4)oc3nc2c1,97*,22,4,-6,-4,47
O=C(CNC(=O)c1ccc(N2C(=O)c3ccccc3C2=O)cc1)OCC(=O)c1cccc2ccccc12,62*,11,15,-27,9,-11
COc1ccc2[nH]c(C(=O)N3CCCN(Cc4ccc(F)cc4)CC3)cc2c1,.,1,5,-1,17,60*
C/C=C/c1ccc(OCCCNC2CCCC2)c(OC)c1,100*,-4,2,5,9,48
O=C(CC(c1ccco1)S(=O)(=O)c1ccccc1)c1ccccc1 (stereo unspecified),-2,-3,9,-9,12,-29
O=C(CC1OCC2CCCN2C1=O)Nc1ccc([N+](=O)[O-])cc1 (stereo unspecified),.,-1,.,-2,19,0
CCOC(=O)c1ccc(NC(=S)NN2CCN(C)CC2)cc1,-4,-5,-8,1,-19,57*
Cc1cc(CNCc2cn(C)nc2-c2ccc(Oc3ccccc3)cc2)on1,60*,4,4,4,3,14
Cc1cccc(-n2ncc3c2CCCC3NC(=O)c2ccc[n+]([O-])c2)c1C (stereo unspecified),.,9,-3,-3,26,-17
Cc1[nH]cnc1C(=O)N/N=C/c1ccc([N+](=O)[O-])s1,.,103*,9,12,31,57*
Cc1c(C(=O)N2CCOCC2)c(S(=O)(=O)N2CCN(c3ccc(Cl)cc3)CC2)c(C)n1C,.,-2,-12,.,21,-5
CCN(CC)S(=O)(=O)c1ccc(N2CCCC2)c(NS(=O)(=O)c2ccc(F)cc2)c1,60*,6,.,1,5,10
O=C(Cn1cccc1C(=O)c1ccccc1)NCCC1=CCCCC1,42,1,3,-1,8,-7
O=C(NCC(c1cccnc1)N1CCN(c2ccccc2)CC1)C1CCCCC1 (stereo unspecified),74*,1,-2,4,23,56*
COc1ccc(/C=C/C(=O)Nc2cc(S(=O)(=O)N3CCCCC3)ccc2N2CCCCC2)cc1OC,97*,7,-13,1,-9,42
O=C(CC1CCCCC1)NCc1nc(-c2ccccc2)no1,.,1,3,-5,-29,3
CC(=O)c1ccc(NC(=O)C(C)Oc2ccc(N(C)S(=O)(=O)c3ccc(C)cc3)cc2)cc1 (stereo unspecified),.,.,-8,-6,-3,.
CN(c1ccc(OCc2nnc(-c3ccccc3)o2)cc1)S(=O)(=O)c1ccccc1,54*,9,-11,-8,5,12
NC(=S)n1[nH]c(-c2ccc([N+](=O)[O-])cc2)c(N=Nc2ccc(O)cc2)c1=O,97*,12,15,.,41,16
CCOC(=O)C1CCN(Cc2cn(C)nc2-c2ccc(Oc3ccccc3)cc2)CC1,79*,-3,-10,-14,-5,8
O=C(CN(CC1CCCO1)C(=O)c1nsc(Cl)c1Cl)NC1CCCC1 (stereo unspecified),0,6,-8,-9,11,1
Cc1ccc(NC(=O)COC(=O)CCc2c(C)nc3ncnn3c2C)cc1,.,.,.,4,23,.
SMILES,L major viab,SKKanGAS inh,CSC inhib,Beta apoptosis,Mdm2-MdmX inh,T cruzi repl
OCCCCC#Cc1c(-c2ccsc2)sc2ccccc12,.,65*,99*,-3,14,13
Cc1oc(-c2ccc(Cl)cc2)nc1CN1CCCC(C(=O)NCCCN2CCOCC2)C1 (stereo unspecified),76*,-5,4,2,27,50
COC(=O)CCN(c1ccccc1)S(=O)(=O)c1cc(-c2cc(C)no2)ccc1OC,.,-13,16,5,25,-17
CCOc1ccc(NS(=O)(=O)c2ccc(C(=O)NC3CCC(O)CC3)cc2)cc1 (stereo unspecified),.,-1,16,.,1,-10
O=C(Cc1cccc2ccccc12)Nc1ccccc1Br,.,8,-12,-5,-2,1
Cc1ccc(NC(=O)COC(=O)c2cc(=O)c3cc(F)ccc3o2)cc1,.,.,.,.,19,.
CC1(C)CN2C(=O)c3ccccc3C2(C)S1 (stereo unspecified),-6,1,-7,0,-16,-23
COc1cc(SC)ccc1C(=O)NCCOc1ccc(F)cc1,58*,1,-14,5,-180,10
CCCn1c(NC(=O)c2ccccc2)nc2ccccc21,41,69*,4,19,-14,16
CCOc1cccc2sc(N(CCCN(C)C)C(=O)Cc3ccccc3)nc12,36,-1,-11,-1,30,15
CCS(=O)(=O)Nc1ccc(C2=NN(C(=S)Nc3ccccc3)C(c3ccco3)C2)cc1 (stereo unspecified),13,14,12,0,10,2
O=C(COC(=O)c1cc(=O)[nH]c2ccccc12)c1cccs1,-6,-5,-13,-4,-4,-9
CCc1ccc(CNc2ccc3c(c2)ncn3C(C)(C)C)cc1,.,57*,-3,0,-46,17
CCOc1ccccc1NC(=O)COC(=O)C1CCC(=O)N1 (stereo unspecified),.,.,-17,-8,16,.
CCOC(=O)C(=Cc1ccc(F)cc1)C(=O)OCC,7,-4,96*,-16,45,-34
COc1ccccc1CNc1cc(CSc2ccc(Cl)cc2)nc(C)n1,57*,-1,8,-5,30,22
CCOC(=O)Cn1c(=O)oc2cc(S(=O)(=O)Nc3cc(OCC)ccc3OCC)ccc21,71*,.,-13,.,10,.
CC(C)c1ccccc1NC(=O)COC(=O)c1ccc(Cl)c(S(=O)(=O)N2CCCCCC2)c1,60*,21,.,.,0,9
CN(CC(=O)NCCc1ccc(S(N)(=O)=O)cc1)S(=O)(=O)c1ccc(Br)s1,.,-1,-10,-2,20,-10
O=c1c(Cc2c(F)cccc2Cl)c(O)ccn1CCCn1ccnc1,-5,-3,-12,-11,-4,-11
Clc1ccc(OCCCn2cncn2)cc1Cl,100*,-8,4,-8,7,-12
CN(C)CCCN(C(=O)c1ccc(S(=O)(=O)N2CCc3ccccc32)cc1)c1nc2c(Cl)cccc2s1,.,19,50,0,30,55*
CCN(CC)CCCNc1cc(C)nc2cc(-c3cccs3)nn12,25,-3,6,9,21,10
